The target of assay [1] is T1, 5-hydroxytryptamine receptor 1A (Rattus norvegicus) (UniProt P19327).
T1 sequence (whole entry): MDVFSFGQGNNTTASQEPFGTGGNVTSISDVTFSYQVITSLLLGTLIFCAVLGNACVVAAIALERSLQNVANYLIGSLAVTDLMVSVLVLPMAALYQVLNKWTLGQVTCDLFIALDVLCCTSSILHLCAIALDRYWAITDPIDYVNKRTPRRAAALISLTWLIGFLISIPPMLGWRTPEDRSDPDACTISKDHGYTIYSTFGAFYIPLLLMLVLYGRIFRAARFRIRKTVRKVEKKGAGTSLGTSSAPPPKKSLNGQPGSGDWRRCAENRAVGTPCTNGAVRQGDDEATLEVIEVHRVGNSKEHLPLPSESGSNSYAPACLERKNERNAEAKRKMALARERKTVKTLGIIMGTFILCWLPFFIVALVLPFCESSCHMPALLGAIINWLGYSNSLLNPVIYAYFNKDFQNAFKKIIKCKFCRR
As to the kind of experiment: Effect on 5-hydroxytryptamine 1A receptor mediated inhibition of VIP-stimulated cAMP production at dose of 50 uM. The note with it: values are per cent of control. It is filed as functional. In outline:
(§1)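 GH4ZD10 cells expressing rat 5-HT1A receptors, detached with EDTA-supplemented Ca/Mg-free EBSS and resuspended in Ham's F10 with 0.01% ascorbic acid and 0.1 mM IBMX. Preincubated 1 h at 37 °C, then 0.8-1.5×10^6 cells/mL incubated 20 min at 37 °C with VIP (39 nM final) plus compounds. Duplicate samples stopped by boiling. cAMP measured in triplicate by protein-binding assay. Results are given as % of the VIP-stimulated response.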

Assay [2] has as its target T1, 5-hydroxytryptamine receptor 1A (Rattus norvegicus). As to the kind of experiment: Effect on 5-hydroxytryptamine 1A receptor mediated inhibition of VIP-stimulated cAMP production at dose of 0.1 uM + 1 uM 5-HT. The note with it: values are per cent of control. The class given is functional. In outline:
(§2)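 GH4ZD10 cells expressing rat 5-HT1A receptors were detached with EBSS plus 1 mM EDTA and resuspended to ~1×10^7 cells/mL in Ham's F10 with 0.01% ascorbic acid and 0.1 mM IBMX. After 1 h preincubation at 37 °C they were diluted to 0.8-1.5×10^6 cells/mL, then incubated 20 min at 37 °C with VIP (39 nM final) plus compound, alone or with 5-HT, in duplicate. The reaction was stopped by boiling. cAMP was measured in triplicate by protein-binding assay and expressed as % of the VIP-stimulated response.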
On the technique in general: Cyclic AMP is a second messenger, typically raised through Gs and lowered through Gi signalling.

In assay [3] the target is T2, 5-hydroxytryptamine receptor 1A (Rattus norvegicus, UniProt P19327).
T2 sequence (P19327 whole entry): T1 sequence (whole entry)
Briefly: Binding affinity against rat hippocampal 5-hydroxytryptamine 1A (5-HT1A) receptor determined using [3H]8-OH-DPAT as radioligand. It is filed as tissue-based, Hippocampus.

Assay [4] addresses T1, 5-hydroxytryptamine receptor 1A (Rattus norvegicus). Briefly: Effect on 5-hydroxytryptamine 1A receptor mediated inhibition of VIP-stimulated cAMP production at dose of 1 uM+ 50 uM 5-HT. It is filed as functional. The conditions noted are these: values are per cent of control. In outline:
as §1

For assay [5] the target is unchanged. The note with it: 0.05 uM.
Assay [6] shares this target. As to the kind of experiment: Effect on 5-hydroxytryptamine 1A receptor mediated inhibition of VIP-stimulated cAMP production at dose of 1 uM. The class given is functional. The conditions noted are these: values are per cent of control. In outline:
as §2

Assay [7] shares this target. As to the kind of experiment: Effect against 5-hydroxytryptamine 1A receptor mediated inhibition of VIP-stimulated cAMP production at 0.1 uM dose. It is filed as functional. The conditions noted are these: values are per cent of control. In outline:
as §2

Assay [8] has the same target. The note with it: 1 uM.
The target is the same in assay [9]. Briefly: Effect on 5-hydroxytryptamine 1A receptor mediated inhibition of VIP-stimulated cAMP production at dose of 10 uM. The class given is functional. The conditions noted are these: values are per cent of control. In outline: as §2
Assay [10] shares this target. As to the kind of experiment: (§3) Effect on 5-hydroxytryptamine 1A receptor mediated inhibition of VIP-stimulated cAMP production at dose of 0.1 uM + 10 uM 5-HT. The class given is functional. The conditions noted are these: values are per cent of control. In outline: as §2
Assay [11] shares this target. Briefly: Effect on 5-hydroxytryptamine 1A receptor mediated inhibition of VIP-stimulated cAMP production at dose of 30 uM. The class given is functional. The conditions noted are these: values are per cent of control. The essentials:
as §2

The target is the same in assay [12]. As to the kind of experiment: Effect on 5-hydroxytryptamine 1A receptor mediated inhibition of VIP-stimulated cAMP production at dose of 50 uM+ 50 uM 5-HT. It is filed as functional. The note with it: values are per cent of control. In outline:
as §1

Assay [13] shares this target. As to the kind of experiment: Effect on 5-hydroxytryptamine 1A receptor mediated inhibition of VIP-stimulated cAMP production at dose of 1 uM+ 1 uM 5-HT. The note with it: values are per cent of control. The class given is functional. The essentials: as §1
Assay [14] has the same target. Briefly: Effect on 5-hydroxytryptamine 1A receptor mediated inhibition of VIP-stimulated cAMP production at dose of 10 uM+ 10 uM 5-HT. The class given is functional. The conditions noted are these: values are per cent of control. In outline:
as §1

For assay [15] the target is unchanged. Briefly: Effect on 5-hydroxytryptamine 1A receptor mediated inhibition of VIP-stimulated cAMP production at dose of 0.05 uM. The class given is functional. The note with it: values are per cent of control. The essentials:
as §1

The target is the same in assay [16]. Briefly: Effect on 5-hydroxytryptamine 1A receptor mediated inhibition of VIP-stimulated cAMP production at dose of 1 uM+ 10 uM 5-HT. The class given is functional. The conditions noted are these: values are per cent of control. The essentials: as §2
For assay [17] the target is unchanged. Briefly: Effect on 5-hydroxytryptamine 1A receptor mediated inhibition of VIP-stimulated cAMP production at dose of 1 uM+ 0.1 uM 5-HT. The class given is functional. The note with it: values are per cent of control. In outline: as §1
Assay [18] has the same target. Briefly: Effect on 5-hydroxytryptamine 1A receptor mediated inhibition of VIP-stimulated cAMP production at dose of 0+ 1 uM 5-HT. It is filed as functional. The note with it: values are per cent of control. The essentials:
as §1

The target is the same in assay [19]. As to the kind of experiment: Effect on 5-hydroxytryptamine 1A receptor mediated inhibition of VIP-stimulated cAMP production at dose of 0.1 uM + 0.1 uM 5-HT. The class given is functional. The note with it: values are per cent of control. The essentials:
as §1

For assay [20] the target is unchanged. The assay is described as §3. It is filed as functional. The note with it: values are per cent of control. In outline: as §1
This is another data set of the same source.

In general, Ki refers to a measure of affinity in units of concentration, obtained from inhibition or displacement.

Several values for one entry are separate records, joined by “and”; a condition that tells them apart may be missing. Equal values may be shown once.

On to `CCCN(CCCCN1C(=O)CC2(CCCC2)CC1=O)[C@H]1CCc2c(F)ccc(OC)c2C1`, for which the response, % of control was determined as 39% in assay [1]; 50% in [2]; 41% in assay [4]; 87% in [5]; 79% in [6]. Further, the Ki in assay [3] was found to be 4.9 nM.

Consider `CCCN(CCC)[C@H]1CCc2c(F)ccc(O)c2C1`, for which the response, % of control was 94% in [7], 100% in assay [8], 57% in assay [2] and 100% in assay [9]. In addition, in [3], the Ki came out at 24.8 nM.

`CCCN(CCC)[C@@H]1CCc2c(F)ccc(-c3ccco3)c2C1`: the response, % of control in assay [10] was 61%; in [11], 79%; in [7] it was 106% and 98%; in [2] it was 60%; in assay [9] it was 84%; in assay [6], 97%.

In the case of `CCCN(CCCCN1C(=O)CC2(CCCC2)CC1=O)[C@H]1CCc2c(F)ccc(C(C)=O)c2C1`, the response, % of control was found to be 91% in assay [12]; 93% in [1]; 91% in assay [13]; 70% in [2]; 109% in assay [9]; 102% in [14]. The figures for the response, % of control in assay [15] and in [6] were 104% and 97%, respectively. In addition, in assay [3], the Ki stood at 13.9 nM.

Take `CCCN(CCCCN1C(=O)CC2(CCCC2)CC1=O)[C@H]1CCc2c(F)ccc(-c3ccco3)c2C1`: the response, % of control is 68% in [16]; 58% and 66% in assay [17]; 62% in assay [2]. Also, in assay [3], the affinity corresponds to a Ki of 7.5 nM.

For `CCCN(CCCCN1C(=O)CC2(CCCC2)CC1=O)[C@@H]1CCc2c(F)ccc(-c3ccco3)c2C1`, the response, % of control was found to be 62% in assay [18]; 57% in assay [19]; 60% in assay [13]; 54% in [20]; 60% in [6]. In addition, the Ki in [3] worked out at 1.1 nM.

Values taken from ChEMBL document CHEMBL1129431, “Derivatives of (R)- and (S)-5-fluoro-8-hydroxy-2-(dipropylamino)tetralin: synthesis and interactions with 5-HT1A receptors” (J Med Chem, 1996).
